hERG rescue: compounds protecting human hERG from proarrhythmic drug block; activation (rescue from dofetilide block), less the hit threshold, % at 10 µM; AID 1511; Q12809; hit rate 0.51% among 310,000; CHO-hERG, FluxOR thallium flux, dofetilide IC70 present;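 active = activation above the mean of controls blocked by dofetilide plus 5 SD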;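 also: thallium influx through hERG after potassium depolarization seen as dye fluorescence rise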
KCNK3 block: human KCNK3 channel inhibition, primary screen | O14649 | CHO-KCNK3 thallium flux, FluxOR fluorescence; hits give low values | B-score at 10 µM | hit rate 0.84% among 340,000;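 active = B-score under library mean minus 4 SD, starting fluorescence ratio at most library mean plus 5 SD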;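 also: more negative B-score means stronger inhibition of thallium flux through KCNK3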
KCNQ1 pot: potentiates or activates the human KCNQ1 potassium channel; CHO-K1 KCNQ1, thallium flux FluxOR fluorescence; hits give high values; B-score at 10 µM; hit rate 0.35% among 310,000;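 active = fluorescence ratio B-score, a plate-corrected score, at least three library SD, with initial intensity B-score within 5 SD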
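Medium – assay buffer, equal DMSO in all wells · Material – CHO-K1 cell line with stable KCNQ1 potassium channel expression · Signal – kinetic FluxOR thallium fluorescence, 10-s 1-Hz baseline, 110-s post-stimulus read · Compound – single concentration per compound, DMSO matched to controls · Schedule – 37 °C overnight plating, 90-min dark dye load, 20-min compound pretreatment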
KCNQ1 inh: inhibitors of human KCNQ1 potassium channel; AID 2642; B-score at 10 µM; hit rate 1.3% among 310,000; CHO-K1 KCNQ1, FluxOR thallium flux fluorescence; hits give high values; P51787;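 active = compounds whose thallium flux B-score, printed positive for inhibition, exceeds three library SD while starting fluorescence stays within three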;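 also: channel opened by potassium depolarization with thallium stimulus after 20 min compound exposure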
Kir21 inh: inhibitors of mouse Kir2.1 inward-rectifier potassium channel; P35561; HEK293-Kir2.1, FluxOR thallium flux fluorescence; hits give low values; B-score at 10 µM; hit rate 0.85% among 310,000; AID 1672;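 active = fluorescence ratio B-score at or below minus 3 SD of library scores, with starting-brightness B-score within 2 SD, cut at about -4.2 in these data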;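 also: channel flux triggered by added potassium and thallium sulfate stimulus; B-score of peak minus minimum fluorescence over baseline after thallium stimulus; more negative B-score means stronger Kir2.1 block with less thallium influx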
KCNK9 inh: inhibitors of human KCNK9 two-pore domain potassium channel. Q9NPC2. HEK293 KCNK9, FluxOR thallium flux fluorescence; hits give low values. B-score at 10 µM. hit rate 1.2% among 310,000. AID 488922;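 active = ratio B-score over 3 SD below the library mean, with starting fluorescence within 5 SD of its mean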;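 also: negative B-score means less thallium flux so channel inhibition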
Target sequence (Q9NPC2 whole entry, looked up, the tested form may be a part): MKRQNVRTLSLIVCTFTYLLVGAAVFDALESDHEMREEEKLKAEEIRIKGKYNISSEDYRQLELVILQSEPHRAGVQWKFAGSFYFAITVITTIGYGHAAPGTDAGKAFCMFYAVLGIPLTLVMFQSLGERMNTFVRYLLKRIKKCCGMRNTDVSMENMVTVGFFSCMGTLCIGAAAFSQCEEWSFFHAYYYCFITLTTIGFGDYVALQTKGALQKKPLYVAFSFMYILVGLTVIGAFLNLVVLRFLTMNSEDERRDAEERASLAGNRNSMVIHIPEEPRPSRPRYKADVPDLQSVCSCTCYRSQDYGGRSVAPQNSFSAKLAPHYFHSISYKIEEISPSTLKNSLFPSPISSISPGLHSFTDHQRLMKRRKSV
KCNK9 inh conf: human KCNK9 inhibitor confirmation; shares compounds with KCNK9 inh; HEK293 KCNK9 cells, FluxOR thallium flux fluorescence; inhibition, % at 10 µM; hit rate 43% among 4,900;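 active = thallium signal inhibited by more than 5 SD of the compound-free buffer control wells, on both duplicate plates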
Kir2-1 spec: selectivity of KCNK9 modulators against mouse Kir2.1; shares compounds with KCNK9 inh; Kir2.1 cells, FluxOR thallium flux fluorescence; inhibition, % at 10 µM; hit rate 4% among 4,900;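 active = thallium signal drop more than 5 SD beyond the mean of the no-compound control wells, seen in both duplicate plates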;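 also: signal is fluorescence rise after thallium addition divided by baseline fluorescence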
KCNK9 uninduced: second check of KCNK9 modulator effects in non-induced HEK293 cells; inhibition, % at 10 µM; FluxOR thallium flux; AID 492997; shares compounds with KCNK9 inh; hit rate 40% among 4,900;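 active = thallium signal drop beyond 5 SD of the untreated control mean, on both duplicate plates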
Large screens that a line does not name were inactive (follow-up assays come after a bar, where shown). Compounds with a hit are over-represented: about 3.8% of the library has one in this group of screens.

Cc1ccccc1CNS(=O)(=O)c1ccccc1[N+](=O)[O-]	none
CC[C@@H]1CC=C[C@H]2[C@H]1C(=O)N(Cc1ccccc1)[C@H]2c1ccc(C(F)(F)F)cc1	KCNK9 inh -8.5 | KCNK9 inh conf 50% | Kir2-1 spec inactive | KCNK9 uninduced 48%
COc1ccc(/C=N\N2CCN(Cc3ccccc3Cl)CC2)cc1	none
COC(=O)C1=C(C)N(CCc2ccc(OC)c(OC)c2)C(=O)/C1=C\c1ccc(O)cc1	none
CC[C@]12C(=O)N(C)C[C@H]([C@@H]3C(=O)N(C)C(=O)[C@@H]31)N2C(=O)c1ccc(Br)cc1	none (no result: hERG rescue, KCNQ1 pot, KCNQ1 inh, Kir21 inh, KCNK9 inh)
CC1CCN(C(=O)COC(=O)c2c[nH]c3ccccc23)CC1	none (no result: hERG rescue, KCNQ1 pot, KCNQ1 inh, Kir21 inh, KCNK9 inh)
Cc1ccc(NS(=O)(=O)c2cc(C(=O)NCCSC3CCCCC3)ccc2C)cc1	none
CSc1nnc(C)c(/C=C/Nc2ccc(F)cc2F)n1	none
COc1ccc(N2CCN(CC(=O)Nc3ccc(C)cc3)CC2)cc1	none
Cc1cc(Cl)c(OCCOCCN2CCN(C)CC2)c(Br)c1	none
CCOc1ccc(NC(=O)CCCn2c(=S)[nH]c3ccsc3c2=O)cc1	none
CC(=O)c1ccc(N2CCN(CC(=O)Nc3ccccc3C(=O)NC3CC3)CC2)c(F)c1	none (no result: hERG rescue, KCNQ1 pot, KCNQ1 inh, Kir21 inh, KCNK9 inh)
CC(C)(NS(=O)(=O)OCC(Cl)(Cl)Cl)c1ccccc1	none
CC(C)(C)n1nnnc1C(c1cccs1)N1CCCc2ccccc21 (stereo not drawn)	KCNK9 inh -9.9 | KCNK9 inh conf inactive | Kir2-1 spec inactive | KCNK9 uninduced inactive
CCOC(=O)Cc1c(C)nc2c(-c3ccc(OC)cc3)c(C)nn2c1C	none | KCNK9 inh conf inactive | Kir2-1 spec inactive | KCNK9 uninduced inactive
Cc1ccc(F)c([C@H]2[C@H]3C=CC[C@@H](C)[C@@H]3C(=O)N2Cc2ccccc2)c1	KCNK9 inh -8.6 | KCNK9 inh conf 52% | Kir2-1 spec inactive | KCNK9 uninduced 60%
Cc1ccc(S(=O)(=O)NN2C(=O)/C(=C/c3ccccn3)SC2=S)cc1	none
CSc1ccccc1NC(=O)CSCc1ccc(C)cc1	Kir21 inh -5.1 | KCNK9 inh conf inactive | Kir2-1 spec inactive | KCNK9 uninduced inactive
COc1ccc(S(=O)(=O)N2CCN(C/C=C/c3ccccc3)CC2)cc1F	none | KCNK9 inh conf inactive | Kir2-1 spec inactive | KCNK9 uninduced inactive
Cc1ccc(C(=O)CSC2=C(C#N)C(c3ccco3)C3=C(CC(C)(C)CC3=O)N2)cc1 (stereo not drawn)	KCNK3 block -10, KCNK9 inh -8.4 | KCNK9 inh conf 46% | Kir2-1 spec inactive | KCNK9 uninduced 33%
CCCn1c(C)cc(C(=O)CSc2nc3ccccc3c(=O)n2Cc2ccco2)c1C	none | KCNK9 inh conf inactive | Kir2-1 spec inactive | KCNK9 uninduced inactive
C[C@H]1CN([C@@H](C)CO)C(=O)c2cccc(NC(=O)C3CC3)c2O[C@H]1CN(C)Cc1ccncc1	none (no result: hERG rescue, KCNQ1 pot, KCNQ1 inh, Kir21 inh, KCNK9 inh)
COc1ccc(OC)c(/C=N/c2c(-c3ccc(O)c(OC)c3)nc3ccccn23)c1	KCNK9 inh -14 | KCNK9 inh conf inactive | Kir2-1 spec inactive | KCNK9 uninduced inactive
CC(/C=C1\SC(=S)N(NC(=O)c2ccccc2C)C1=O)=C\c1ccccc1	none
CCc1ccc(-c2nc3ccc(Br)cc3c(C(=O)O)c2C)s1	none
CCCCCCC1(C)NC(=S)N(c2ccccc2)N1 (stereo not drawn)	none
O=C(NNC(=O)c1ccc(Cl)nc1)c1ccncc1	none (no result: hERG rescue, KCNQ1 pot, KCNQ1 inh, Kir21 inh, KCNK9 inh)

Bioassay records as filed in PubChem.
